≈ marks a conversion by molar mass, not a printed value. Calls of active or inactive are those of the source. No cut-off for these calls is given here.
Columns and labels:
[1] = tested on: Brevibacillus laterosporus; experiment: Antibacterial activity against Brevibacillus laterosporus ATCC 64 assessed as growth inhibition by agar dilution assay; format: functional
[2] = tested on: Staphylococcus aureus; experiment: microbe, parasite or virus in culture; format: functional; conditions: ATCC 6538
[3] = tested on: Escherichia coli; experiment: Inhibition of Escherichia coli DNA gyrase-mediated double-stranded catenated kinetoplast DNA decatenation at 90 uM after 30 mins by agarose gel electrophoresis in presence of ATP
How it was run: (§1)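 kDNA decatenation: 200 ng catenated kDNA with 1 U S. aureus gyrase, E. coli gyrase or human Topo IIα in assay buffer with ATP, 37 °C for 30 min. Stopped with universal stop solution, resolved on 1% agarose, ethidium bromide stained, UV imaging.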

[4] = tested on: Escherichia coli; experiment: Antibacterial activity against Escherichia coli assessed as growth inhibition by agar dilution assay in presence of 0.002 mg/ml OM permeabilizer PBMN; format: functional
[5] = tested on: Streptococcus pneumoniae; experiment: Antibacterial activity against Streptococcus pneumoniae assessed as growth inhibition by agar dilution assay; format: functional
How it was run: (§2)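 Agar dilution MIC per CLSI (aerobic and anaerobic methods); compounds dissolved in DMSO, reference antibiotics in sterile water. MIC taken as lowest concentration with no visible growth; determined at least twice on separate days, higher value reported. Clinical isolate ranges summarized as MIC50/MIC90.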

[6] = tested on: Escherichia coli; experiment: Antibacterial activity against Escherichia coli ATCC 25922 assessed as growth inhibition by agar dilution assay; format: functional; how it was run: as §2
[7] = tested on: Staphylococcus epidermidis; experiment: Antibacterial activity against methicillin-resistant Staphylococcus epidermidis assessed as growth inhibition by agar dilution assay; format: functional
How it was run: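 CLSI agar dilution MIC against aerobic and anaerobic strains. Test compounds were dissolved in DMSO and reference antibiotics in sterile water. MIC was taken as the lowest concentration showing no bacterial growth. Each MIC was determined at least twice on separate days, and the higher value was reported. E. coli PQ 37 was cultured in LA medium.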

[8] = biological target: DNA gyrase (Staphylococcus aureus) (UniProt P0A0K8+P20831); experiment: Inhibition of Staphylococcus aureus DNA gyrase-mediated double-stranded catenated kinetoplast DNA decatenation at 90 uM after 30 mins by agarose gel electrophoresis in presence of ATP; format: protein-complex assay; how it was run: as §1
[9] = tested on: Staphylococcus aureus; experiment: In vivo antibacterial activity against Staphylococcus aureus in New zealand rabbit keratitis model assessed as suppression of conjuctival congestion, conjuctival chemosis, infiltration, operative ulcer area and depth at 4.3 mg/ml administered topically every 4 hrs for four doses every day for 10 days starting 24 hrs post-infection by slit lamp biomicroscopy; format: functional, organism-based
How it was run: (§3)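 NZW rabbits (2.0−3.0 kg), anesthetized with iv sodium pentobarbital 30 mg/kg, given intracorneal S. aureus (about 7.5 × 10^6 CFU) from an overnight LB culture. Starting 24 h post-infection, 30 μL drops applied topically per eye every 4 h, four doses daily (8 a.m.–8 p.m.), for 10 days, masked. Test compound in PEG–water (1:1). Slit-lamp biomicroscopy before and after.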

[10] = biological target: T1, DNA topoisomerase 1 (Escherichia coli (strain K12)) (UniProt P06612); experiment: Inhibition of Escherichia coli topoisomerase 1 assessed as single stranded breaks using pHOT-1 DNA as substrate treated with substrate for 15 mins prior to enzyme addition for 30 mins by agarose gel electrophoresis
T1 sequence (whole entry): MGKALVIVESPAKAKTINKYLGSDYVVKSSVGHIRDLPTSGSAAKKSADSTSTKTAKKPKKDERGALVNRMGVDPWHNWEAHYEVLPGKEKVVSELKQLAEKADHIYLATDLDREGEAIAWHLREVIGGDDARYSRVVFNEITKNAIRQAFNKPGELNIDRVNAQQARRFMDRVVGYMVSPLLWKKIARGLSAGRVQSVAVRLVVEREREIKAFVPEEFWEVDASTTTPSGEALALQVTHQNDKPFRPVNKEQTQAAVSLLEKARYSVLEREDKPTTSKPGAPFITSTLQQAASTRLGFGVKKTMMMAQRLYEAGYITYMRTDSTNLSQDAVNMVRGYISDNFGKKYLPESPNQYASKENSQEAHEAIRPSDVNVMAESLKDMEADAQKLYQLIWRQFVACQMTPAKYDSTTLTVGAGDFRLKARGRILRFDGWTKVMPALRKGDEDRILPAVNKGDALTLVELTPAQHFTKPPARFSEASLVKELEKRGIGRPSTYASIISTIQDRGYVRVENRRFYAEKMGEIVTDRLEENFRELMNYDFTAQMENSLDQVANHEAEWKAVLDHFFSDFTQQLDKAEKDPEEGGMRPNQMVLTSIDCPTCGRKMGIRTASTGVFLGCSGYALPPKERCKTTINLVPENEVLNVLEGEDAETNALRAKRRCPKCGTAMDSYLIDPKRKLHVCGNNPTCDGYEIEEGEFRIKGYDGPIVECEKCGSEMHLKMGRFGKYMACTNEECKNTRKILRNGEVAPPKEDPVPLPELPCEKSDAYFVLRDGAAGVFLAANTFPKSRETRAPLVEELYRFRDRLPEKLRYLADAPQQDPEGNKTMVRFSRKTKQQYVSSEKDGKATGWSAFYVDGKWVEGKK

[11] = tested on: Bacteroides fragilis; experiment: Antibacterial activity against Bacteroides fragilis ATCC 25285 assessed as growth inhibition by agar dilution assay; format: functional; how it was run: as §2
[12] = tested on: Bacillus cereus; experiment: Antibacterial activity against Bacillus cereus ATCC 10231 assessed as growth inhibition by agar dilution assay; format: functional
[13] = tested on: Escherichia coli; experiment: Inhibition of Escherichia coli DNA gyrase-mediated pHOT-1 supercoiling at 30 uM after 30 mins by agarose gel electrophoresis in presence of ATP
How it was run: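 Supercoiling: 100 ng relaxed pHOT-1 with 1 U S. aureus or E. coli gyrase and graded compound concentrations, ATP present, 37 °C for 30 min. Stopped with 10% SDS, 1% agarose electrophoresis, ethidium bromide staining, UV imaging; ciprofloxacin positive control.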

[14] = Cytotoxicity against CHL cells assessed as cell viability after 24 hrs by MTT assay; format: cell-based, Cricetulus griseus; conditions: chinese hamster
How it was run: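 CHL fibroblasts seeded at about 5 × 10^4 cells/mL, incubated overnight at 37 °C, 5% CO2, then exposed to compound at different concentrations for 24 h. Viability read by MTT, absorbance at 570 nm, relative to cells in medium alone (100%). Triplicate.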

[15] = tested on: Staphylococcus epidermidis; experiment: Antibacterial activity against methicillin-sensitive Staphylococcus epidermidis assessed as growth inhibition by agar dilution assay; format: functional; how it was run: as §2
[16] = tested on: Enterococcus faecalis; experiment: Antibacterial activity against vancomycin-sensitive Enterococcus faecalis assessed as growth inhibition by agar dilution assay; format: functional
[17] = tested on: Staphylococcus aureus; experiment: In vivo antibacterial activity against Staphylococcus aureus in New zealand rabbit keratitis model assessed as suppression of corneal edema at 4.3 mg/ml administered topically every 4 hrs for four doses every day for 10 days starting 24 hrs post-infection by slit lamp biomicroscopy; format: functional, organism-based; conditions: Cornea; how it was run: as §3
[18] = Binding affinity to supercoiled pHOT-1 DNA assessed as unwinding of DNA helix by measuring distribution of topoisomers at 10 to 150 uM treated 15 mins prior to Escherichia coli topoisomerase 1 addition for 30 mins by agarose gel electrophoresis
[19] = tested on: Staphylococcus aureus; experiment: Antibacterial activity against Staphylococcus aureus ATCC 29213 assessed as growth inhibition by agar dilution assay; format: functional; how it was run: as §2
[20] = Binding affinity to supercoiled pHOT-1 DNA assessed as unwinding of DNA helix by measuring shift of negative to positive supercoiled pHOT-1 at 10 to 150 uM treated 15 mins prior to Escherichia coli topoisomerase 1 addition for 30 mins by agarose gel electrophoresis
[21] = tested on: Escherichia coli; experiment: Antibacterial activity against Escherichia coli assessed as growth inhibition at <0.256 mg/ml by agar dilution assay; format: functional, organism-based

Sequence of DNA gyrase (Staphylococcus aureus) (P0A0K8 2-644 limits assumed): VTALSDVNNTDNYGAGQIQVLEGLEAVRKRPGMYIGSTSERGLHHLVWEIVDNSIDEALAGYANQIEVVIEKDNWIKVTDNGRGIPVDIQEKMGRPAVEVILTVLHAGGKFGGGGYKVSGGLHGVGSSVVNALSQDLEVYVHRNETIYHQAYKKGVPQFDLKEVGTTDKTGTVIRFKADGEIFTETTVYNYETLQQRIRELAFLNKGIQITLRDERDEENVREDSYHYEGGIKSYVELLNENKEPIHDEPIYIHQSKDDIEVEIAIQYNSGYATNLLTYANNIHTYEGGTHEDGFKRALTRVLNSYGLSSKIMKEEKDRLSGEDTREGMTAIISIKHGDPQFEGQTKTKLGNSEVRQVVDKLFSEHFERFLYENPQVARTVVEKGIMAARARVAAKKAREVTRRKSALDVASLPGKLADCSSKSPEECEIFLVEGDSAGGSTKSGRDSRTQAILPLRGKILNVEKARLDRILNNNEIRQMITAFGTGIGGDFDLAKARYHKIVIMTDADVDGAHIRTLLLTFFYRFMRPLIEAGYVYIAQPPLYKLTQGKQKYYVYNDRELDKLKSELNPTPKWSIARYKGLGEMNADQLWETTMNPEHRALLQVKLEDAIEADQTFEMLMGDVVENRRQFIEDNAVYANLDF
Sequence of DNA gyrase (Staphylococcus aureus) (P20831 whole entry partner): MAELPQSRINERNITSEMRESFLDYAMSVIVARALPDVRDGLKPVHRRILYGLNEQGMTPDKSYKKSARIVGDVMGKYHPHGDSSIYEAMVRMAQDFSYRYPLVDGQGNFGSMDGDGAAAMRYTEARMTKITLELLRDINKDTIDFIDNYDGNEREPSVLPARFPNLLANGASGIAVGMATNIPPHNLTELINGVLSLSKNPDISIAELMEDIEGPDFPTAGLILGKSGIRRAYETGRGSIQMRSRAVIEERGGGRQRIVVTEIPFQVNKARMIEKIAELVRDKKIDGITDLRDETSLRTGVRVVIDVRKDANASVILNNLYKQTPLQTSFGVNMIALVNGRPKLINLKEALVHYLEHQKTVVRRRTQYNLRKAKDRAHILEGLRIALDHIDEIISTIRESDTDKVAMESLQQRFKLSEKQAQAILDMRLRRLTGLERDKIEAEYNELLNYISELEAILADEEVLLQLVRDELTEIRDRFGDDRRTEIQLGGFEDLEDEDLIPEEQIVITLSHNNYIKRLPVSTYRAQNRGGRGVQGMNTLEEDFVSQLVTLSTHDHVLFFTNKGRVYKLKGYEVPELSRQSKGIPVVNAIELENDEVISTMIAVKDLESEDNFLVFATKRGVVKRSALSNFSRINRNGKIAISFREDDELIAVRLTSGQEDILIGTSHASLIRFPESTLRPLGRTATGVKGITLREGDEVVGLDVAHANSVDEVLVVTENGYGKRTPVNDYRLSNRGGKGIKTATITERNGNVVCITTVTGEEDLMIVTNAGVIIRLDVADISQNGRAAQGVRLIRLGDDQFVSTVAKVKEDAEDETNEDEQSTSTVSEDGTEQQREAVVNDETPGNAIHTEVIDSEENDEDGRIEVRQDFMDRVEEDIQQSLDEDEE

With `Cc1cc(O)c2c(c1)C(=O)c1c(I)c(O)c(I)c(O)c1C2=O` the MIC [1] was 4 µg/mL (≈ 7.66 µM), the MIC [2] was 2 µg/mL (≈ 3.83 µM) and the inhibition [3] was “Active”. For the same molecule, the MIC [4] was 8 µg/mL, the MIC [5] was 32 µg/mL (≈ 61.3 µM) and the MIC [6] was > 256 µg/mL. For the same molecule, the MIC [7] was 4 µg/mL (≈ 7.66 µM), the inhibition [8] was “Active” and the inhibition [9] was “Active”. For the same molecule, the Activity [10] was “inactive”, the MIC [11] was 256 µg/mL (≈ 490 µM) and the MIC [12] was 4 µg/mL (≈ 7.66 µM). The inhibition [13] was “Active”, the IC90 at 24 h [14] was 256 µg/mL (≈ 490 µM) and the MIC [15] was 1 µg/mL (≈ 1.92 µM). For the same molecule, the MIC [16] was 8 µg/mL (≈ 15.3 µM), the inhibition [17] was “Active” and the Activity [18] was “inactive”. For the same molecule, the MIC [19] was 8 µg/mL (≈ 15.3 µM), the Activity [20] was “inactive” and the “growth inhibition (GI)” value [21] was “inactive”.
